ChEMBL document CHEMBL2069235, “Synthesis and biological evaluation of tyrosine modified analogues of the α4β7 integrin inhibitor biotin-R₈ERY” (Bioorg Med Chem, 2012)
The source made the active and inactive calls. The calls are words filed in the database; no cut-off is given here. *1 amine or outer side, *2 acyl side, *3 side chain or, on linkers, in order; H or OH if unused. Where a SMILES comes first, the peptide text is derived from it. [ ]: non-standard residue; d: D form. The star is where a group is joined. X2 = CCc1ccc(-c2ccc(C[C@H](N[*:1])C(=O)[*:2])cc2)cc1; Biotin = O=C1N[C@H]2[C@H](CS[C@H]2CCCCC(=O)*)N1; X1 = O=C([C@H](Cc1ccc(C2CCCCC2)cc1)N[*:1])[*:2]; Bip = N[C@@H](Cc1ccc(-c2ccccc2)cc1)C(=O)O

What was measured:
Format in all cases: cell-based
[1] = biological target: T1, Integrin alpha-4/beta-7 (Mus musculus) (UniProt Q00651+P26011); experiment: Inhibition of alpha4beta7 assessed as inhibition of Mn(2+)-activated adhesion of mouse TK-1 T cells to mouse MAdCAM-1 at 50 uM incubated for 1 hr by cell adhesion assay
Method in brief: (§1)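 TK-1 cells (mouse AKR/Cum α4β7+/α4β1− CD8 T lymphoma), grown at 37 °C in RPMI 1640 with 10% FCS and 0.05 mM β-mercaptoethanol, were washed and held 1 h at room temperature in HBSS/10 mM Hepes with peptide. They were then activated with 2 mM MnCl₂ and added at 10⁶ cells/well to glass slides coated with mouse MAdCAM-1-Fc (10 μg/ml, FBS-blocked). Adhesion ran 30 min.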

[2] = biological target: T1, Integrin alpha-4/beta-7 (Mus musculus); experiment: Inhibition of alpha4beta7 assessed as inhibition of Mn(2+)-activated adhesion of mouse TK-1 T cells to mouse MAdCAM-1 at 100 uM incubated for 1 hr by cell adhesion assay; method in brief: as §1
[3] = biological target: T1, Integrin alpha-4/beta-7 (Mus musculus); experiment: Inhibition of alpha4beta7 assessed as inhibition of Mn(2+)-activated adhesion of mouse TK-1 T cells to mouse MAdCAM-1 at 25 uM incubated for 1 hr by cell adhesion assay; method in brief: as §1
Integrin alpha-4/beta-7 = biological target: T2, Integrin alpha-4/beta-7 (Mus musculus, UniProt P26011+Q00651); experiment: Inhibition of alpha4beta7 assessed as inhibition of Mn(2+)-activated adhesion of mouse TK-1 T cells to mouse MAdCAM-1 incubated for 1 hr by cell adhesion assay
T2 sequence (Q00651 whole entry): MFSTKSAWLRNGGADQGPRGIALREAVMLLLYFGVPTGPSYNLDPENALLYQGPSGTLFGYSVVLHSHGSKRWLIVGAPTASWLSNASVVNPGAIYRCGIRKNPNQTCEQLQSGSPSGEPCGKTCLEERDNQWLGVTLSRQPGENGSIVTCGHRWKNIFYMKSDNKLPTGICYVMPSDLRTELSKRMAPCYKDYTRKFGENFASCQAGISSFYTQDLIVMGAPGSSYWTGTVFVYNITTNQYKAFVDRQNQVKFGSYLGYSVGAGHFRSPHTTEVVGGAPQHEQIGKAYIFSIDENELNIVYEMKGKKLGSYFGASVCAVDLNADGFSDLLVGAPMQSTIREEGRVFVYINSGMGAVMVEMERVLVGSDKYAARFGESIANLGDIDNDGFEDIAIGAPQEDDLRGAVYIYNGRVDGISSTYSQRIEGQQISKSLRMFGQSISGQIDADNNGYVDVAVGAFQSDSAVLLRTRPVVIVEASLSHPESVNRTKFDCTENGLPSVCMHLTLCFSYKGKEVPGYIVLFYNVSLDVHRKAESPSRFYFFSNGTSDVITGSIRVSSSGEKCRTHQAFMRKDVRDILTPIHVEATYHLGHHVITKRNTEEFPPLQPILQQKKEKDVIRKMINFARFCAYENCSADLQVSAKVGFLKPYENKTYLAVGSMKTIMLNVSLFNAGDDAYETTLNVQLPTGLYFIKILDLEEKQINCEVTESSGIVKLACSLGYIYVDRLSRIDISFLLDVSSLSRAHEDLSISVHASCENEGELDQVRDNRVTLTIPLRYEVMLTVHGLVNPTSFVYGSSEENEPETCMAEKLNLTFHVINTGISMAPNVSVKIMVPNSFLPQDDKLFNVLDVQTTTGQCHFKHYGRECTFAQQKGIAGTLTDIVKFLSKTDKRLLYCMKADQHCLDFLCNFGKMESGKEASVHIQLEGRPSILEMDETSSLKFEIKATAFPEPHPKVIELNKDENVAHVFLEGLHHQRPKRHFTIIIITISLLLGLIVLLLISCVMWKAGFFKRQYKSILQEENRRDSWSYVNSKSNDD
T2 sequence (P26011 whole entry): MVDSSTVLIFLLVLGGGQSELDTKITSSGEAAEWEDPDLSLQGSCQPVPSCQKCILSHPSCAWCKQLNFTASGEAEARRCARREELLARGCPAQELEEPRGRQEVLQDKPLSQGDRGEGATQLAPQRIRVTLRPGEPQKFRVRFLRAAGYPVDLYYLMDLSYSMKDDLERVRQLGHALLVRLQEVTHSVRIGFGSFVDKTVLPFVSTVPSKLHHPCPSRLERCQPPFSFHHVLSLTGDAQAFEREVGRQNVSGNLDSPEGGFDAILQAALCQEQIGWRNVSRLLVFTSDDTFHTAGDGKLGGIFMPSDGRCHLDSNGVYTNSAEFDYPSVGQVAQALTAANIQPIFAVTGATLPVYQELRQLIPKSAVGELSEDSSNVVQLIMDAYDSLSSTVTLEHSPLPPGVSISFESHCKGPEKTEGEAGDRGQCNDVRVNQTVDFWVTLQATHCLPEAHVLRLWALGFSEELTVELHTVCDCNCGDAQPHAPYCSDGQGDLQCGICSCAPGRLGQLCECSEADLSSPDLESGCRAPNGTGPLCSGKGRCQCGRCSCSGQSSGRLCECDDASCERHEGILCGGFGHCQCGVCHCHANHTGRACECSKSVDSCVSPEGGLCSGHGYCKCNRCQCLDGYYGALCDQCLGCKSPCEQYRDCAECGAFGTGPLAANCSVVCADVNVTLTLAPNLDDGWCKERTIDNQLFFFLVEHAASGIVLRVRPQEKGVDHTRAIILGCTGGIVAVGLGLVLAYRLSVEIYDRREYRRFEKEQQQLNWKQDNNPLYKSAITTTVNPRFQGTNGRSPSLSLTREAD
Method in brief: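 TK-1 cells (mouse AKR/Cum CD8+ α4β7+/α4β1− T lymphoma), cultured at 37 °C in RPMI 1640 with 10% FCS and 0.05 mM β-mercaptoethanol. HBSS/10 mM Hepes buffer; cells preincubated with peptide 1 h at room temperature, then activated with MnCl2 to 2 mM. Added at 10⁶ cells/well to glass slides coated with mouse MAdCAM-1-Fc (10 µg/ml, 4 °C overnight, FBS-blocked); adhesion 30 min at room temperature.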

[4] = biological target: T1, Integrin alpha-4/beta-7 (Mus musculus); experiment: Inhibition of alpha4beta7 assessed as inhibition of Mn(2+)-activated adhesion of mouse TK-1 T cells to mouse MAdCAM-1 at <5 to 10 uM incubated for 1 hr by cell adhesion assay; method in brief: as §1

| SMILES | inhibition [1] [%] | inhibition [2] [%] | inhibition [3] | IC50 (Integrin alpha-4/beta-7) [µM] | inhibition [4] |
| --- | --- | --- | --- | --- | --- |
| CCc1ccc(-c2ccc(C[C@H](NC(=O)[C@H](CCCNC(=N)N)NC(=O)[C@H](CCC(=O)O)NC(=O)[C@H](CCCNC(=N)N)NC(=O)[C@H](CCCNC(=N)N)NC(=O)[C@H](CCCNC(=N)N)NC(=O)[C@H](CCCNC(=N)N)NC(=O)[C@H](CCCNC(=N)N)NC(=O)[C@H](CCCNC(=N)N)NC(=O)[C@H](CCCNC(=N)N)NC(=O)[C@H](CCCNC(=N)N)NC(=O)CCCC[C@@H]3SC[C@@H]4NC(=O)N[C@@H]43)C(=O)O)cc2)cc1 (Biotin-RRRRRRRRER[X2]-OH) | 58 | 74.2 | Active | 14.3 | Active |
| N=C(N)NCCC[C@H](NC(=O)[C@H](CCCNC(=N)N)NC(=O)[C@H](CCCNC(=N)N)NC(=O)[C@H](CCCNC(=N)N)NC(=O)[C@H](CCCNC(=N)N)NC(=O)[C@H](CCCN=C(N)N)NC(=O)[C@H](CCCN=C(N)N)NC(=O)[C@H](CCCN=C(N)N)NC(=O)CCCC[C@@H]1SC[C@@H]2NC(=O)N[C@@H]21)C(=O)N[C@@H](CCC(=O)O)C(=O)N[C@@H](CCCN=C(N)N)C(=O)N[C@@H](Cc1ccc(C2CCCCC2)cc1)C(=O)O (Biotin-RRRRRRRRER[X1]-OH) |  |  |  | 19 |  |
| N=C(N)NCCC[C@H](NC(=O)CCCC[C@@H]1SC[C@@H]2NC(=O)N[C@@H]21)C(=O)N[C@@H](CCCNC(=N)N)C(=O)N[C@@H](CCCNC(=N)N)C(=O)N[C@@H](CCCNC(=N)N)C(=O)N[C@@H](CCCNC(=N)N)C(=O)N[C@@H](CCCNC(=N)N)C(=O)N[C@@H](CCCNC(=N)N)C(=O)N[C@@H](CCCNC(=N)N)C(=O)N[C@@H](CCC(=O)O)C(=O)N[C@@H](CCCNC(=N)N)C(=O)N[C@@H](Cc1ccc(-c2ccccc2)cc1)C(=O)O (Biotin-RRRRRRRRER[Bip]-OH) | 80.2 | 91.3 | Active | 7.3 | Active |
